Activity calls are given as the source filed them. The rule behind the calls is not given here.
What was measured:
SMMC-7721 [1] = assay: Induction of cytoplasmic vacuolation in human SMMC7721 cells assessed as vacuolar cell formation and appearance of apoptotic cells at 3 to 10 uM incubated for 48 hrs by phase contrast microscopy; type: functional, cell-based
SMMC-7721 [2] = assay: Induction of apoptosis with PS translocation in human SMMC7721 cells at 3 to 10 uM incubated for 48 hrs by Annexin V-FITC and propidium iodide staining based flow cytometry; type: functional, cell-based
Outline: (§1)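 After 48 h treatment, SMMC-7721 cells were collected, stained with annexin V-FITC plus PI, and analysed by flow cytometry for PS externalization/apoptotic fraction.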

CNE [3] = assay: Antiproliferative activity against human CNE1 cells assessed as reduction in cell viability incubated for 48 hrs by MTT assay; type: functional, cell-based
CNE-2 [4] = assay: Antiproliferative activity against human CNE2 cells assessed as reduction in cell viability incubated for 48 hrs by MTT assay; type: functional, cell-based
HepG2 [5] = assay: Antiproliferative activity against human HepG2 cells assessed as reduction in cell viability incubated for 48 hrs by MTT assay; type: functional, cell-based
SMMC-7721 [6] = assay: Antiproliferative activity against human SMMC7721 assessed as reduction in cell viability incubated for 48 hrs by MTT assay; type: functional, cell-based
CNE [7] = assay: Induction of cell vacuole formation in human CNE1 cells at 5 uM incubated for 24 hrs by phase contrast microscopy; type: functional, cell-based
CNE-2 [8] = assay: Induction of cell vacuole formation in human CNE2 cells at 5 uM incubated for 24 hrs by phase contrast microscopy; type: functional, cell-based
HepG2 [9] = assay: Induction of cell vacuole formation in human HepG2 cells at 5 uM incubated for 24 hrs by phase contrast microscopy; type: functional, cell-based
SMMC-7721 [10] = assay: Induction of cell vacuole formation in human SMMC7721cells at 5 uM incubated for 24 hrs by phase contrast microscopy; type: functional, cell-based
SMMC-7721 [11] = assay: Induction of paraptosis in human SMMC7721 cells assessed as increase in GRP78 expression by Western blot analysis; type: functional, cell-based
SMMC-7721 [12] = assay: Induction of paraptosis in human SMMC7721 cells assessed as increase in LC3-II/LC3-I expression ratio by Western blot analysis; type: functional, cell-based
SMMC-7721 [13] = assay: Decrease in p62 expression level in human SMMC7721 cells by Western blot analysis; type: functional, cell-based
SMMC-7721 [14] = assay: Antiproliferative activity against human SMMC7721 assessed as reduction in cell viability incubated for 48 hrs by CCK-8 assay; type: functional, cell-based; settings: SMMC-7721, 48 h
SMMC-7721 [15] = assay: Induction of cytoplasmic vacuolation in human SMMC7721 cells assessed as increase in number of vacuoles formation with shrinked volume of vacuoles at 3 to 10 uM incubated for 48 hrs by inverted phase contrast microscopy; type: functional, cell-based
SMMC-7721 [16] = assay: Induction of cell morphological changes in human SMMC7721 cells assessed as cell shrinkage at 3 to 10 uM incubated for 48 hrs by HE staining based light microscopy; type: functional
Outline: (§2)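 Haematoxylin-eosin staining of SMMC-7721 cells after 48 h treatment, examined by light microscopy.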

SMMC-7721 [17] = assay: Induction of cell morphological changes in human SMMC7721 cells assessed as cytoplasmic loss at 3 to 10 uM incubated for 48 hrs by H and E staining based light microscopy; type: functional; outline: as §2
SMMC-7721 [18] = assay: Induction of endoplasmic reticulum vacuolation in human SMMC7721 cells assessed as nuclei shrank and appearance of vacuoles surrounded by positive ER-specific markers at 3 to 5 uM incubated for 48 hrs by ER-tracker red and Hoechst 33342 staining based laser scanning confocal microscopy; type: functional, cell-based
SMMC-7721 [19] = assay: Induction of endoplasmic reticulum vacuolation in human SMMC7721 cells assessed as increase in vacuole formation and entire ER cytoplasm occupied with vacuole with loss of cell contents at 3 to 5 uM incubated for 48 hrs by ER-tracker red and Hoechst 33342 staining based laser scanning confocal microscopy; type: functional
SMMC-7721 [20] = assay: Induction of cell morphological changes in human SMMC7721 cells assessed as appearance of large vacuoles in cytoplasm at 5 uM incubated for 48 hrs by transmission electron microscopy; type: functional, cell-based
Outline: (§3)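 SMMC-7721 cells incubated 48 h at 5 μM, alongside untreated control cells, then imaged by transmission electron microscopy. ER, mitochondria, Golgi, nucleus, membrane and autophagosomes/apoptotic bodies were inspected.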

SMMC-7721 [21] = assay: Induction of endoplasmic reticulum vacuolation in human SMMC7721 cells assessed as vacuole derivatization by expansion and swelling of rough ER with vacuoles wrapped in monolayer membranes with loss of ER structure integrity at 5 uM incubated for 48 hrs by transmission electron microscopy; type: functional, cell-based; outline: as §3
SMMC-7721 [22] = assay: Induction of mitochondrial swelling, vacuoles and ridges disappearance and loss of mitochondrial and golgi apparatus structural integrity in human SMMC7721 cells at 5 uM incubated for 48 hrs by transmission electron microscopy; type: functional, cell-based; outline: as §3
HepG2 [23] = assay: Antiproliferative activity against human HepG2 cells assessed as reduction in cell viability incubated for 48 hrs by CCK-8 assay; type: functional, cell-based
CNE-2 [24] = assay: Antiproliferative activity against human CNE2 cells assessed as reduction in cell viability incubated for 48 hrs by CCK-8 assay; type: functional, cell-based
SMMC-7721 [25] = assay: Antiproliferative activity against human SMMC7721 cells assessed as decrease in cell viability incubated for 48 hrs by CCK-8 assay; type: functional, cell-based
Outline: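 SMMC-7721 cells exposed 48 h to 3, 5 or 10 μM, then viability read by CCK-8 assay.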

SMMC-7721 [26] = assay: Induction of apoptosis in human SMMC7721 cells assessed as viable cells with normal cell membrane at 10 uM incubated for 48 hrs by Annexin V-FITC and propidium iodide staining based flow cytometry; type: functional; outline: as §1
SMMC-7721 [27] = assay: Induction of cell cycle arrest in human SMMC7721 cells at 3 to 10 uM incubated for 48 hrs by propidium iodide staining based flow cytometry; type: functional
SMMC-7721 [28] = assay: Effect on cleaved caspase 3 level in human SMMC7721 cells at antiproliferative IC60 incubated for 12 to 48 hrs by Western blot analysis; type: functional, cell-based
Outline: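 SMMC-7721 cells were treated 12, 24 and 48 h, with cisplatin as apoptosis positive control. Extracts were immunoblotted for procaspase-3 and cleaved caspase-3, with β-actin as loading control.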

SMMC-7721 [29] = assay: Induction of endoplasmic reticulum stress in human SMMC7721 cells assessed as increase in GRP78 expression at 3 uM by Western blot analysis; type: functional, cell-based; settings: TDE = time-dependent effect
SMMC-7721 [30] = assay: Increase in LC3-II/LC3-I expression ratio in human SMMC7721 cells at 3 uM incubated for 12 to 48 hrs by Western blot analysis; type: functional, cell-based
SMMC-7721 [31] = assay: Inhibition of autophagosome formation in human SMMC7721 cells assessed as increase in p62 level at 3 uM incubated for 12 to 48 hrs by Western blot analysis; type: functional, cell-based
CNE [32] = assay: Antiproliferative activity against human CNE1 cells assessed as reduction in cell viability incubated for 48 hrs by CCK-8 assay; type: functional, cell-based
CNE [33] = assay: Induction of cell vacuole formation in human CNE1 cells at 3 to 5 uM incubated for 48 hrs by phase contrast microscopy; type: functional, cell-based
CNE-2 [34] = assay: Induction of cell vacuole formation in human CNE2 cells at 3 to 5 uM incubated for 48 hrs by phase contrast microscopy; type: functional, cell-based
HepG2 [35] = assay: Induction of cell vacuole formation in human HepG2 cells at 3 to 5 uM incubated for 48 hrs by phase contrast microscopy; type: functional, cell-based
SMMC-7721 [36] = assay: Induction of cell morphological changes in human SMMC7721 cells assessed as appearance of small vacuoles in cytoplasm at 5 uM incubated for 48 hrs by transmission electron microscopy; type: functional, cell-based; outline: as §3
SMMC-7721 [37] = assay: Induction of cell morphological changes in human SMMC7721 cells assessed as nuclear chromatin pyknosis at 3 to 10 uM incubated for 48 hrs by H and E staining based light microscopy; type: functional; outline: as §2
SMMC-7721 [38] = assay: Induction of cell morphological changes in human SMMC7721 cells assessed as change in cell membrane structure at 5 uM incubated for 48 hrs by transmission electron microscopy; type: functional, cell-based; outline: as §3
SMMC-7721 [39] = assay: Induction of cell morphological changes in human SMMC7721 cells assessed as appearance of concentrated nucleus at 5 uM incubated for 48 hrs by transmission electron microscopy; type: functional, cell-based; outline: as §3
SMMC-7721 [40] = assay: Induction of cell morphological changes in human SMMC7721 cells assessed as appearance of smaller nucleus at 5 uM incubated for 48 hrs by transmission electron microscopy; type: functional, cell-based; outline: as §3
SMMC-7721 [41] = assay: Induction of cell morphological changes in human SMMC7721 cells assessed as autophagosome formation at 5 uM incubated for 48 hrs by transmission electron microscopy; type: functional, cell-based; outline: as §3
SMMC-7721 [42] = assay: Induction of cell morphological changes in human SMMC7721 cells assessed as formation of apoptotic bodies at 5 uM incubated for 48 hrs by transmission electron microscopy; type: functional, cell-based; outline: as §3
SMMC-7721 [43] = assay: Induction of cell morphological changes in human SMMC7721 cells assessed as swelling of mitochondria at 5 uM incubated for 48 hrs by transmission electron microscopy; type: functional, cell-based; outline: as §3
SMMC-7721 [44] = assay: Induction of cell morphological changes in human SMMC7721 cells assessed as vacuole formation in mitochondria at 5 uM incubated for 48 hrs by transmission electron microscopy; type: functional, cell-based; outline: as §3
SMMC-7721 [45] = assay: Induction of cell morphological changes in human SMMC7721 cells assessed as appearance of ridges in mitochondria at 5 uM incubated for 48 hrs by transmission electron microscopy; type: functional, cell-based; outline: as §3
SMMC-7721 [46] = assay: Induction of cytoplasmic vacuolation in human SMMC7721 cells at 10 uM incubated for 48 hrs by phase contrast microscopy; type: functional, cell-based

## O=C(OCCN1CCCCC1)c1cc(OCc2ccccc2)c2c(c1)C(=O)c1cccc(OCc3ccccc3)c1C2=O
SMMC-7721 [1]
  Activity: Active
SMMC-7721 [2]
  Activity: Active
CNE [3]
  inhibition: Active
CNE-2 [4]
  inhibition: Active
HepG2 [5]
  inhibition: Active
SMMC-7721 [6]
  inhibition: Active
CNE [7]
  Activity: Active
CNE-2 [8]
  Activity: Active
HepG2 [9]
  Activity: Active
SMMC-7721 [10]
  Activity: Active

## O=C(O)c1cc(O)c2c(c1)C(=O)c1cccc(O)c1C2=O
SMMC-7721 [11]
  Activity: inactive
SMMC-7721 [12]
  Activity: inactive
SMMC-7721 [13]
  inhibition: inactive

## O=C(NCCO)c1cc(OCc2ccccc2)c2c(c1)C(=O)c1cccc(OCc3ccccc3)c1C2=O
SMMC-7721 [14]
  IC50: 1.5 µM
SMMC-7721 [15]
  Activity: Active
SMMC-7721 [16]
  Activity: Active
SMMC-7721 [17]
  Activity: Active
SMMC-7721 [18]
  Activity: Active
SMMC-7721 [19]
  Activity: Active
SMMC-7721 [20]
  Activity: Active
SMMC-7721 [21]
  Activity: Active
SMMC-7721 [22]
  Activity: Active
HepG2 [23]
  inhibition: Active
CNE-2 [24]
  inhibition: Active
SMMC-7721 [25]
  inhibition: Dose-dependent effect
SMMC-7721 [2]
  Activity: inactive
SMMC-7721 [26]
  Activity: 22.42%
SMMC-7721 [27]
  Activity: inactive
SMMC-7721 [28]
  Activity: inactive
SMMC-7721 [29]
  Activity: Tde
SMMC-7721 [30]
  Activity: Active
SMMC-7721 [31]
  inhibition: Active
SMMC-7721 [11]
  Activity: Active
SMMC-7721 [12]
  Activity: Active
SMMC-7721 [13]
  inhibition: inactive
CNE [32]
  inhibition: Active
CNE [7]
  Activity: Active
CNE-2 [8]
  Activity: Active
HepG2 [9]
  Activity: Active
CNE [33]
  Activity: Active
SMMC-7721 [10]
  Activity: Active
CNE-2 [34]
  Activity: Active
HepG2 [35]
  Activity: Active
SMMC-7721 [36]
  Activity: Active
SMMC-7721 [37]
  Activity: Active
SMMC-7721 [38]
  Activity: inactive
SMMC-7721 [39]
  Activity: Active
SMMC-7721 [40]
  Activity: Active
SMMC-7721 [41]
  Activity: inactive
SMMC-7721 [42]
  Activity: inactive
SMMC-7721 [43]
  Activity: Active
SMMC-7721 [44]
  Activity: Active
SMMC-7721 [45]
  Activity: inactive

## O=C1c2cccc(OCc3ccccc3)c2C(=O)c2c(OCc3ccccc3)cc(C(=O)N3CCN(CCO)CC3)cc21
CNE [3]
  inhibition: Active
CNE-2 [4]
  inhibition: Active
HepG2 [5]
  inhibition: Active
SMMC-7721 [6]
  inhibition: Active
CNE [7]
  Activity: Active
CNE-2 [8]
  Activity: Active
HepG2 [9]
  Activity: Active
SMMC-7721 [10]
  Activity: Active

## O=C(O)c1cc(OCc2ccccc2)c2c(c1)C(=O)c1cccc(OCc3ccccc3)c1C2=O
SMMC-7721 [11]
  Activity: Active
SMMC-7721 [12]
  Activity: inactive
SMMC-7721 [13]
  inhibition: inactive
SMMC-7721 [46]
  Activity: Active

— ChEMBL document CHEMBL4304750, “Novel Anthraquinone Compounds Induce Cancer Cell Death through Paraptosis” (ACS Med Chem Lett, 2019)
